In ChEMBL document CHEMBL3244403, “Cholecystokinin (pancreozymin). 4. Synthesis and properties of a biologically active analogue of the C-terminal heptapeptide with epsilon-hydroxynorleucine sulfate replacing tyrosine sulfate” (J Med Chem, 1978):
Values belong to the compound of their own block, whether it stands above or below them. Activity calls are given as the source filed them. The calls are words filed in the database; no cut-off is given here. Starred links: 1 amine or outer side, 2 acyl side, 3 side chain; linkers in the order of their positions; H or OH if unused. Non-standard residues stand in square brackets, D forms with d. Residues, ends and D or L forms follow the SMILES beside them. *: point of attachment. X1 = O=C([C@H](CCCCOS(=O)(=O)O)N[*:1])[*:2]; sY = N[C@@H](Cc1ccc(OS(=O)(=O)O)cc1)C(=O)O; Boc = CC(C)(C)OC(=O)*

Tests used:
Cavia porcellus [1] = organism: Cavia porcellus; experiment: Agonist activity at cholecystokinin receptor in NIH guinea pig assessed as gall bladder contraction at 7 ng by in situ assay; type: tissue-based
In short: (§1)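 Guinea pig gall bladder in situ (Ljungberg method), contraction recorded via strain gauge transducer after injection. Peptides first dissolved at 10 μg/mL in physiological saline containing 1 mg/mL NaHCO3 and 1 mg/mL L-cysteine. Response compared with injected standard cholecystokinin in Ivy dog units.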

Cavia porcellus [2] = organism: Cavia porcellus; experiment: Agonist activity at cholecystokinin receptor in NIH guinea pig pancreatic acinar cells assessed as induction of amylase secretion
In short: (§2)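 Guinea pig pancreas collagenase-dispersed acini in 100% O2-gassed Hepes buffer pH 7.4 containing 0.5 mM calcium and 5 mM theophylline. Amylase in supernatant assayed in duplicate with Phedabas reagent. Release expressed as % of total cellular amylase appearing in medium during incubation. CCK-(26-33) used as reference.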

Cavia porcellus [3] = organism: Cavia porcellus; experiment: Agonist activity at cholecystokinin receptor in NIH guinea pig assessed as gall bladder contraction at 7 to 21 ng by in situ assay; type: tissue-based; in short: as §1
[4] = Retardation factor of the compound using EtOAc-pyridine-AcOH-H2O at ratio of 120:20:6:11 as solvent system by thin layer chromatography; type: physicochemical
[5] = Retardation factor of the compound using EtOAc-pyridine-AcOH-H2O at ratio of 60:20:6:11 as solvent system by thin layer chromatography; type: physicochemical
[6] = Retardation factor of the compound using 1-butanol-AcOH-H2O at ratio of 4:1:1 as solvent system by thin layer chromatography; type: physicochemical
Cavia porcellus [7] = organism: Cavia porcellus; experiment: Agonist activity at cholecystokinin receptor in NIH guinea pig pancreatic acinar cells assessed as induction of amylase secretion at 0.03 to 0.3 nM; in short: as §2
Cavia porcellus [8] = organism: Cavia porcellus; experiment: Agonist activity at cholecystokinin receptor in NIH guinea pig assessed as gall bladder contraction at 7 to 1900 ng by in situ assay; type: tissue-based; in short: as §1

Activity (Cavia porcellus [1]): Active | Activity (Cavia porcellus [2]): Active
Structure (SMILES): CSCC[C@H](NC(=O)[C@H](Cc1ccc(OS(=O)(=O)O)cc1)NC(=O)OC(C)(C)C)C(=O)NCC(=O)N[C@@H](Cc1c[nH]c2ccccc12)C(=O)N[C@@H](CCSC)C(=O)N[C@@H](CC(=O)O)C(=O)N[C@@H](Cc1ccccc1)C(N)=O (Boc-[sY]MGWMDF-NH2)

Activity (Cavia porcellus [3]): Active | Rf [4]: 0.19 | Rf [5]: 0.31 | Rf [6]: 0.55 | Activity (Cavia porcellus [2]): Active
Structure (SMILES): CSCC[C@H](NC(=O)[C@H](CCCCOS(=O)(=O)O)NC(=O)OC(C)(C)C)C(=O)NCC(=O)N[C@@H](Cc1c[nH]c2ccccc12)C(=O)N[C@@H](CCSC)C(=O)N[C@@H](CC(=O)O)C(=O)N[C@@H](Cc1ccccc1)C(N)=O (Boc-[X1]MGWMDF-NH2)

Structure (SMILES): CSCC[C@H](NC(=O)[C@H](Cc1ccc(OS(=O)(=O)O)cc1)NC(=O)[C@@H](N)CC(=O)O)C(=O)NCC(=O)N[C@@H](Cc1c[nH]c2ccccc12)C(=O)N[C@@H](CCSC)C(=O)N[C@@H](CC(=O)O)C(=O)N[C@@H](Cc1ccccc1)C(N)=O
Activity (Cavia porcellus [7]): Active

Activity (Cavia porcellus [8]): Active | Activity (Cavia porcellus [2]): Active
Structure (SMILES): CSCC[C@H](NC(=O)[C@H](COS(=O)(=O)O)NC(=O)OC(C)(C)C)C(=O)NCC(=O)N[C@@H](Cc1c[nH]c2ccccc12)C(=O)N[C@@H](CCSC)C(=O)N[C@@H](CC(=O)O)C(=O)N[C@@H](Cc1ccccc1)C(N)=O
